Screening results: PubChem, several laboratories
PfM18AAP inh: PfM18AAP enzyme inhibition | recombinant PfM18AAP, H-Glu-NHMec fluorogenic cleavage | inhibition, % at 7.35 µM | actives 1.2% (n = 290,000) | AID 1822;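 active means inhibition above the campaign mean inhibition over all tested compounds plus 3 SD, cut at about 28% in these data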;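 further: 0% = plate median of test compound wells and 100% = 2 mM ZnCl2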
Fh CTSL1 inh: blocks F. hepatica cathepsin L1 in PFM18AAP counter-screen. recombinant F. hepatica cathepsin L1, Z-Leu-Arg-MCA fluorescence. inhibition, % at 5.96 µM. actives 0.49% (n = 300,000). AID 1906;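 active means inhibition above the mean of all tested compounds plus 3 SD, set per screening campaign, cut at about 17% in these data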;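 further: 0% = plate median of test compound wells and 100% = 1 µM Z-Phe-Ala-diazomethylketone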
HDAC3 inh: inhibitors of human histone deacetylase 3; recombinant HDAC3, fluorogenic peptide/trypsin coupled, fluorescence; inhibition, % at 8.3 µM; actives 0.15% (n = 320,000); in the data active means inhibition above about 26%, passing the limit was not always enough
Target sequence (O15379 whole entry, looked up): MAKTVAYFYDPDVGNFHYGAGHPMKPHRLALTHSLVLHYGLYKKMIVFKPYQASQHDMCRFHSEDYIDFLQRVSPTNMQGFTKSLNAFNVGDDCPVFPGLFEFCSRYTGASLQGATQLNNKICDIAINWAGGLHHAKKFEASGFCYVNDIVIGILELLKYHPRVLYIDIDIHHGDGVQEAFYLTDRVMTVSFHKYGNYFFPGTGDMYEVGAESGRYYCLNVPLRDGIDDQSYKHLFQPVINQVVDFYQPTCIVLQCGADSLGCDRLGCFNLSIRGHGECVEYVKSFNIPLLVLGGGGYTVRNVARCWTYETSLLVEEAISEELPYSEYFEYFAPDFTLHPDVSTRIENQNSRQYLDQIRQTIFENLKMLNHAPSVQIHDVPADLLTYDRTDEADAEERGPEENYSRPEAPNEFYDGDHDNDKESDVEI
SENP1 inh: inhibitors of human SENP1 SUMO protease catalytic domain | Q9P0U3 | recombinant SENP1 catalytic domain, CyPet-SUMO1-YPet FRET cleavage | inhibition, % at 10 µM | actives 0.21% (n = 360,000);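 active means inhibition at least 30% at 10 µM, raw YFP signal under a set limit, fluorescence ratio 0.5 to 1.5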;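 further: 0% = enzyme with DMSO and 100% = no enzyme wells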
Target sequence (Q9P0U3 419-644 limits assumed): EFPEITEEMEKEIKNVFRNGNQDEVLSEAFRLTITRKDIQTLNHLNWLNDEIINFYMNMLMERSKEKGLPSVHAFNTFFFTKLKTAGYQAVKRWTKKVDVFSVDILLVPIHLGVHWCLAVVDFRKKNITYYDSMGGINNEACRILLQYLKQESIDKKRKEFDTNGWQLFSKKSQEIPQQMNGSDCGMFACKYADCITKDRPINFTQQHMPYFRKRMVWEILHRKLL
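Controls: no-enzyme wells low, DMSO-plus-enzyme wells high control. Test system: human recombinant His6-tagged SENP1 catalytic domain enzyme. Reagent: SFCypet-SUMO1-SFYpet FRET protein substrate, 25 nM final. Doses: one dose per compound, 10 µM, 0.5% DMSO. Detection: FRET, CFP and YFP emission. Timing: 50 min reaction at room temperature.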
GAA850 FXN act: increases GAA850 frataxin promoter reporter activity. HEK293 lucGAA850 FXN promoter luciferase reporter, 24 h; percent of 10 µM SAHA response. actives 0.56% (n = 360,000). activation, % at 6 µM;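 active means activation above the average of all compounds screened plus 3 SD, cutoff fixed separately per campaign, cut at about 7.5% in these data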;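 further: 0% = DMSO wells and 100% = 10 µM SAHA wells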
AHR act: activators of human aryl hydrocarbon receptor; P35869; AHR-responsive luciferase reporter cells, luminescence; activation, % at 5 µM; actives 2.5% (n = 320,000); AID 2796; in the data active means activation above about 47%;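 further: 0% = vehicle wells and 100% = reference agonist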
An asterisk follows results filed as active; ? = inconclusive; / = no result given. Most compounds without a hit are left out; they make up all but 4.2% or so of the library.

SMILES | PfM18AAP inh | Fh CTSL1 inh | HDAC3 inh | SENP1 inh | GAA850 FXN act | AHR act
COc1ccc(N/C(N)=N/c2nc(CSc3nnc(C)s3)cc(=O)[nH]2)cc1 | -4 | -2 | -2 | -1 | -4 | 11
Cc1ccccc1-c1cc2c(nn1)-c1ccccc1C2=O | -19 | 71* | 0 | 2 | 4 | -20
FC(F)(F)Oc1ccccc1C(c1nnnn1C1CCCC1)N1CCN(C/C=C/c2ccccc2)CC1 (stereo unspecified) | / | / | / | 2 | / | /
Cc1cccc(NC(=O)c2ccc3nccnc3c2)n1 | -4 | 0 | 3 | 1 | 3 | 48*
O=C(NCc1cc2ccccc2[nH]1)c1ccccc1F | 8 | 6 | 0 | -15 | 3 | 48*
O=S(=O)(/N=C/c1ccccc1O)c1cccs1 | 6 | -2 | -3 | -1 | -1 | 1
Cc1cc(C)c(C#N)c(SCc2nc3ccccc3c(=O)[nH]2)n1 | -1 | 3 | -6 | -26 | 8 | 51*
S=C(Nc1ccc(Cl)cc1Cl)NC1CCCCC1 | -1 | 0 | 2 | 0 | 0 | 4
Cc1cc(NC(=O)c2ccc3nccnc3c2)ccc1Br | / | / | -1 | -8 | 3 | 64*
COc1cc(-c2nc3ccccc3c(=O)n2N)cc(OC)c1OC | -6 | -3 | 6 | 2 | 1 | 16
C/C=C/C(=O)N1CC2(CC(c3cccc(NC(=O)/C(C)=C/C)c3)=NO2)C[C@H]1C(N)=O (stereo partly specified) | / | 18* | -11 | -2 | 0 | -5
Cc1sc2nc(CSc3nc4ccccc4s3)[nH]c(=O)c2c1C | 12 | -4 | -2 | / | / | 14
Cc1ccc(NC2=C(N3CCOCC3)C(=O)c3ccccc3C2=O)cc1 | 11 | 17* | 3 | -124 | 5 | -6
CCC(=O)c1ccc(Oc2nc3c(c(=O)n(C)c(=O)n3C)n2CC)cc1 | 0 | -2 | 0 | 0 | -1 | 61*
OC(COc1ccc2ccccc2c1Br)Cn1ccnc1 (stereo unspecified) | 4 | -1 | -9 | -3 | 2 | 70*
CCOC(=O)C1=C(C)NC(=O)NC1c1ccc(-c2ccc(Cl)cc2)o1 (stereo unspecified) | -2 | 0 | 50* | -30 | 3 | 9
CCN(C(=O)COC(=O)CNS(=O)(=O)c1ccc(SC)c([N+](=O)[O-])c1)C1CCCCC1 | / | -18 | 3 | -2 | -1 | 0
CCCc1cc(Nc2cccc(OC)c2)n2ncnc2n1 | 11 | 18* | 0 | 0 | 5 | 7
COc1ccccc1Nc1nc(-c2sc(NC(=O)c3ccco3)nc2C)cs1 | 5 | -1 | -3 | -9 | -4 | 79*
CC(=O)c1c(C)[nH]c(C(=O)OCC(=O)NCc2ccccc2)c1C | / | / | / | 0 | -1 | /
COc1cc(C(=O)N(C)C2CCCCC2)cc(OC)c1OC | / | / | / | 1 | 0 | /
C=CCNC(=O)c1ccc(N(Cc2ccc(Cl)cc2)S(C)(=O)=O)cc1 | -4 | -3 | -1 | 0 | 4 | -2
O=c1[nH]c(-c2cccnc2)nc2ccccc12 | 1 | 2 | -3 | -19 | 2 | 22
Cc1noc(C)c1-c1ccc(C(=O)Nc2ccccc2)c2occc12 | / | / | / | -2 | 4 | /
Cc1ccc(-n2ncc3c(=O)n(-c4cccc(C)c4)c(=O)[nH]c32)cc1 | / | / | / | 1 | 0 | /
SMILES | PfM18AAP inh | Fh CTSL1 inh | HDAC3 inh | SENP1 inh | GAA850 FXN act | AHR act
Cc1ccc(/C=C\c2nccc3c2[nH]c2ccccc23)cc1 | -1 | 5 | 1 | -30 | 6 | 51*
CCCS(=O)(=O)n1nc(-c2ccccc2)cc1N | -8 | -2 | -1 | 4 | 3 | 9
Cc1nc(-c2ccccc2)nc2[nH]c(-c3ccccc3)cc(=O)c12 | 9 | 13 | -2 | 2 | 2 | 69*
O=C(N/N=C/c1ccncc1)c1cc2ccccc2o1 | -2 | 2 | 2 | 2 | -1 | 31
Cn1c(N)c(C(=O)Nc2ccc3ccccc3c2)sc1=S | 21 | -2 | 5 | 10 | 7 | 93*
O=[N+]([O-])c1cc2c(cc1CN1CCN(c3ccccc3F)CC1)OCO2 | 29* | / | -3 | 2 | 1 | /
Nc1ncnc2c1ncn2[C@@H]1O[C@H](C(=O)NS(=O)(=O)c2cccs2)[C@@H](O)[C@H]1O | / | / | / | 2 | / | /
CCOC(=O)CNC(=O)CSc1nc(-c2ccccc2)ns1 | 28* | -1 | 2 | 1 | -3 | 4
CCCCSCCCNC(=O)c1ccc(CS(=O)(=O)c2ccc(OC)cc2)o1 | -3 | -5 | 5 | 0 | 0 | 4
Cc1ccc(-n2nc(C)c3c2OC(N)=C(C#N)C3c2ccc(F)cc2)cc1 (stereo unspecified) | 7 | 2 | 4 | 1 | -2 | 29
O=C(CSc1nc2ncc(Br)cc2[nH]1)Nc1ccc2c(c1)OCO2 | -4 | 2 | -3 | -2 | -2 | 50*
COC(=O)c1ccccc1COc1cccn2c(N(C)Cc3cccs3)c(C)nc12 | / | / | / | -44 | -2 | /
O=C(O)COc1ccc(F)cc1Br | -5 | -4 | 0 | 4 | -1 | 1
Nc1nc2ccccc2cc1C(=O)NCc1ccc(Cl)cc1Cl | / | / | / | -32 | / | /
O=[N+]([O-])c1cccc(-c2ccc(/C=N/NC(=S)Nc3ccccc3)o2)c1 | 20 | -2 | -1 | 2 | -2 | 65*
CCC(C)(C)c1ccc(OCCCC[n+]2cccc(C)c2C)c(C(C)(C)CC)c1 | 3 | 1 | 19 | 7 | -7 | 0
COc1ccc(CN2C(=O)c3ccccc3C2c2nnnn2C(C)C)cc1 (stereo unspecified) | / | / | / | 2 | / | /
O=C(O)CSc1cc(NS(=O)(=O)c2ccc(Cl)cc2)c2ccccc2c1O | 14 | 0 | -4 | 2 | -2 | 50*
C=CCn1cnc2c(nnn2-c2cc(C)cc(C)c2)c1=O | 4 | 5 | -4 | 0 | 3 | 10
COc1cc(C(O)c2nc(-c3ccc(C)c(C)c3)cs2)ccc1F (stereo unspecified) | / | / | / | 3 | -1 | /
O=c1c2[nH]c3ccccc3c2nc2n1CCCS2 | -2 | -3 | ? | 4 | 2 | 66*
Cc1cc(O)ccc1N/C=C(\C#N)c1nc2ccccc2o1 | 2 | 2 | -9 | -57 | 6 | 54*
Cc1ccccc1C(=O)NC1CC2CCCC(C1)N2C(=O)Nc1ccccc1 (stereo unspecified) | 3 | -1 | -1 | -1 | 0 | 2
CN1/C(=C\C(=O)c2cccs2)C(C)(C)c2ccccc21 | 4 | 3 | 2 | -26 | 1 | 42
CC(=O)c1cccc(-c2ccc3c(=O)[nH]c(Nc4ccccc4)cc3c2)c1 | / | 85* | -4 | -47 | 3 | 24
O=[N+]([O-])c1ccccc1C1Nc2cccc3cccc(c23)N1 | -9 | 1 | -15 | -8 | 2 | 75*
O=C(N/N=C/c1cccnc1)c1cc(Br)ccc1O | 0 | -2 | 2 | 0 | 3 | 29
